Counter-ions that a name gives are not always drawn. Numbered stars: 1 amine (or outer) side, 2 acyl side, 3 side chain; on linkers, the order of the positions; unused ones are H or OH. Square brackets hold non-standard residues; d marks the D form. Peptide text beside a SMILES is read from it. * marks the point of attachment. Dip = N[C@H](C(=O)O)C(c1ccccc1)c1ccccc1; NHcHex = C1CCC(N*)CC1; CO = O=C([*:1])[*:2]; Propionyl = CCC(=O)*; Tfa = O=C(C(F)(F)F)*; Bz = O=C(c1ccccc1)*; Ms = CS(=O)(=O)*
How the values were obtained:
[1] = biological target: T1, Endothelin receptor type B (Homo sapiens, UniProt P24530); experiment: Binding affinity measured in CHO cells stably transfected with the human endothelin B receptor; type: cell-based
T1 sequence (P24530 whole entry): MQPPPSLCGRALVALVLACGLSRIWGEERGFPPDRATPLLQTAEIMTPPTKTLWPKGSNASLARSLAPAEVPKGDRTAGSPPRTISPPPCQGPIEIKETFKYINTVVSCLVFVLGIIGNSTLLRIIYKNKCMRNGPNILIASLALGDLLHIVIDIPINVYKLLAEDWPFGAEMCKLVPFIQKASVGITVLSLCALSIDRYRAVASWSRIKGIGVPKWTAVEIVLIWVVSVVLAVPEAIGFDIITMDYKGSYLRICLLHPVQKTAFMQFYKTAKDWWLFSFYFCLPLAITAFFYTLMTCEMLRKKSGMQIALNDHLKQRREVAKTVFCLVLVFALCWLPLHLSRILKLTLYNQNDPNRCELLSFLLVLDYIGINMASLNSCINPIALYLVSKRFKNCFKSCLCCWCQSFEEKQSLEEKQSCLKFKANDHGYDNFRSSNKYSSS
How it was run: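 Membranes come from confluent CHO-K1 clones stably expressing human ETB, grown in DME/F12 with 10% FCS and G418 0.5 mg/mL. Specific binding fitted by nonlinear least squares. Triplicate points per IC50.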

[2] = biological target: T2, Endothelin receptor type B (Rattus norvegicus, UniProt P21451); experiment: Binding affinity against endothelin B receptor rat cerebellar membranes.
T2 sequence (P21451 whole entry): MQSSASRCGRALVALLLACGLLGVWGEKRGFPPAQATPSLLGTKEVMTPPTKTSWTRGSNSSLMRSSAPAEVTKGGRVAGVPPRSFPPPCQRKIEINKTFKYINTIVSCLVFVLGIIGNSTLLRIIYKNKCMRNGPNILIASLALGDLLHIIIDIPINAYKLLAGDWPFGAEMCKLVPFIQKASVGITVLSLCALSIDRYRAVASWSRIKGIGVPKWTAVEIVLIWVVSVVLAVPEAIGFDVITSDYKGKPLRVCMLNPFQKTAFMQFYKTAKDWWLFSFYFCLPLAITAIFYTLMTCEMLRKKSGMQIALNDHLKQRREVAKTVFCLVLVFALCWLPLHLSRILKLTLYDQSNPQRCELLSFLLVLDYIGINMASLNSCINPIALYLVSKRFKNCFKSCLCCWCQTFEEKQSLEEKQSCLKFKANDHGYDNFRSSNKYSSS

[3] = Relative affinities for rat endothelin B receptor and human endothelin B receptor; set-up: reference not given here
[4] = biological target: T2, Endothelin receptor type B; experiment: Inhibition of SRTX-6c stimulated arachidonic acid release in CHO cells expressing rat ET- B receptors
[5] = Relative affinities against endothelin A receptor (rabbit) and endothelin B receptor (rat); set-up: reference not given here
[6] = biological target: T2, Endothelin receptor type B; experiment: Inhibition of SRTX-6c stimulated arachidonic acid release in CHO cells expressing recombinant rat ET- B receptors

SMILES | IC50 [1] | IC50 [2] | Ratio [3] | IC50 [4] | Ratio [5] | IC50 [6]
CC[C@H](C)[C@H](NC(=O)[C@H](CC(=O)O)NC(=O)[C@H](CCCNC(=N)N)NC(=O)[C@H](NC(C)=O)C(c1ccccc1)c1ccccc1)C(=O)N[C@H](C(=O)N[C@@H](Cc1c[nH]c2ccccc12)C(=O)O)[C@@H](C)CC | 590 nM | 10 nM | – | – | – | –
CC[C@H](C)[C@H](NC(=O)[C@H](CC(=O)O)NC(=O)[C@H](CCCNC(=N)N)NC(=O)[C@@H](NC(C)=O)C(c1ccccc1)c1ccccc1)C(=O)N[C@H](C(=O)N[C@@H](Cc1c[nH]c2ccccc12)C(=O)O)[C@@H](C)CC | – | – | 59 | – | – | –
CC[C@H](C)[C@H](NC(=O)[C@H](Cc1ccccc1)NC(=O)[C@H](CC(=O)O)NC(=O)[C@H](CC(C)C)NC(=O)[C@@H](NC(C)=O)C(c1ccccc1)c1ccccc1)C(=O)N[C@@H](Cc1c[nH]c2ccccc12)C(=O)O (Ac-[Dip]LDFIW-OH) | 900 nM | 56 nM | 16 | – | – | –
CC[C@H](C)[C@H](NC(=O)[C@H](CCC(=O)O)NC(=O)[C@H](CC(C)C)NC(=O)[C@@H](NC(C)=O)C(c1ccccc1)c1ccccc1)C(=O)N[C@H](C(=O)N[C@@H](Cc1c[nH]c2ccccc12)C(=O)O)[C@@H](C)CC (Ac-[Dip]LEIIW-OH) | 1800 nM | 19 nM | 95 | – | – | –
CC[C@H](C)[C@H](NC(=O)[C@H](Cc1ccccc1)NC(=O)[C@H](CC(C)C)NC(=O)[C@@H](NC(C)=O)C(c1ccccc1)c1ccccc1)C(=O)N[C@H](C(=O)N[C@@H](Cc1c[nH]c2ccccc12)C(=O)O)[C@@H](C)CC (Ac-[Dip]LFIIW-OH) | > 1600 nM | 60 nM | 17 | – | – | –
CC[C@H](C)[C@H](NC(=O)[C@H](CC(=O)O)NC(=O)[C@H](CC(C)C)NC(=O)[C@@H](NC(=O)c1ccccc1)C(c1ccccc1)c1ccccc1)C(=O)N[C@H](C(=O)N[C@@H](Cc1c[nH]c2ccccc12)C(=O)O)[C@@H](C)CC (Bz-[Dip]LDIIW-OH) | 4400 nM | 30 nM | 147 | 290 nM | 210 | –
CC[C@H](C)[C@H](NC(=O)[C@H](CC(=O)O)NC(=O)[C@H](CC(C)C)NC(=O)[C@@H](NS(C)(=O)=O)C(c1ccccc1)c1ccccc1)C(=O)N[C@H](C(=O)N[C@@H](Cc1c[nH]c2ccccc12)C(=O)O)[C@@H](C)CC (Ms-[Dip]LDIIW-OH) | – | 260 nM | – | – | 2.1 | 1300 nM
CCC(=O)N[C@H](C(=O)N[C@@H](CC(C)C)C(=O)N[C@@H](CC(=O)O)C(=O)N[C@H](C(=O)N[C@H](C(=O)N[C@@H](Cc1c[nH]c2ccccc12)C(=O)O)[C@@H](C)CC)[C@@H](C)CC)C(c1ccccc1)c1ccccc1 (Propionyl-[Dip]LDIIW-OH) | – | 260 nM | – | 220 nM | 3.8 | –
CC[C@H](C)[C@H](NC(=O)[C@H](CC(=O)O)NC(=O)[C@H](CC(C)C)NC(=O)[C@@H](NC(=O)C(F)(F)F)C(c1ccccc1)c1ccccc1)C(=O)N[C@H](C(=O)N[C@@H](Cc1c[nH]c2ccccc12)C(=O)O)[C@@H](C)CC (Tfa-[Dip]LDIIW-OH) | – | 600 nM | – | 290 nM | 0.42 | –
CC[C@H](C)[C@H](NC(=O)[C@H](CCCCN)NC(=O)[C@H](CC(C)C)NC(=O)C(NC(C)=O)C(c1ccccc1)c1ccccc1)C(=O)N[C@H](C(=O)N[C@@H](Cc1c[nH]c2ccccc12)C(=O)O)[C@@H](C)CC (single isomer, unassigned) | > 10000 nM | – | – | – | – | –
CC[C@H](C)[C@H](NC(=O)[C@H](CC(=O)O)NC(=O)[C@H](CC(C)C)NC(=O)[C@@H](NC(=O)NC)C(c1ccccc1)c1ccccc1)C(=O)N[C@H](C(=O)N[C@@H](Cc1c[nH]c2ccccc12)C(=O)O)[C@@H](C)CC ({NHMe-CO}-[Dip]LDIIW-OH) | – | 140 nM | – | 20 nM | 6.1 | –
CC[C@H](C)[C@H](NC(=O)[C@H](CC(=O)O)NC(=O)[C@H](CC(C)C)NC(=O)[C@@H](NC(=O)NC1CCCCC1)C(c1ccccc1)c1ccccc1)C(=O)N[C@H](C(=O)N[C@@H](Cc1c[nH]c2ccccc12)C(=O)O)[C@@H](C)CC ({NHcHex-CO}-[Dip]LDIIW-OH) | – | 68 nM | – | 210 nM | 29.4 | –

From ChEMBL document CHEMBL1128478, “Structure-activity relationships of the potent combined endothelin-A/endothelin-B receptor antagonist Ac-DDip16-Leu-Asp-Ile-Ile-Trp21: development of endothelin-B receptor selective antagonists” (J Med Chem, 1995)
